Here are results for 16 compounds from the M2OR odorant receptor database.

The subject of one assay is T1, A0A140T8K0.
T1 sequence (whole entry): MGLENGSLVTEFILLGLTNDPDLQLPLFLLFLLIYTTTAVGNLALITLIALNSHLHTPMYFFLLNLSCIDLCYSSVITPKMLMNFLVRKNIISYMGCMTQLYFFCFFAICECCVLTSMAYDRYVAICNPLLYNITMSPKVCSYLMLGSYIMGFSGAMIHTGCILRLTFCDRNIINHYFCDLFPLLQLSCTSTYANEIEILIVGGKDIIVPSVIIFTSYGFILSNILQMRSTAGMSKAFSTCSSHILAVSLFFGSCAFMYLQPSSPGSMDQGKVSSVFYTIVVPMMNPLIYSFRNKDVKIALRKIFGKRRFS
To be noted: stereoisomer not certain. In outline: (§1)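 Values were gathered from published papers (main text and supplementary material), with extra details requested from the original authors when needed, and checked for typos and inconsistencies. Each receptor–molecule pair is called responsive (active) if the original authors judged the measured signal statistically different from baseline, and non-responsive (inactive) otherwise. Assay methods varied by source, often transient mammalian cell-line luciferase assays. Recorded details include cell line, G-protein, co-transfected protein and tags.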
`CSSC`: the “odorant receptor agonist call” value was “inactive”.

As to `Cc1ccc(OC(=O)Cc2ccccc2)cc1`, the “odorant receptor agonist call” value was “inactive”.

With `Oc1ccccc1Br`, the “odorant receptor agonist call” value was “inactive”.

For `CC(C=O)Cc1ccc2c(c1)OCO2` (configuration not stated), the “odorant receptor agonist call” value was “inactive”.

As for `CCCCCCC(Br)C(=O)O` (configuration not stated), the “odorant receptor agonist call” value was “inactive”.

Take `O=c1cc(O)c2ccccc2o1`: the “odorant receptor agonist call” value was “inactive”.

Take `OCc1ccc2c(c1)OCO2`: the “odorant receptor agonist call” value is “inactive”.

Take `O=Cc1ccccc1`: the “odorant receptor agonist call” value is “inactive”.

Turning to `O=Cc1ccc2c(c1)OCO2`, the “odorant receptor agonist call” value is “inactive”.

Turning to `C=CCOC(=O)Cc1ccccc1`, the “odorant receptor agonist call” value was “inactive”.

On to `C=C(C)C1CC=C(C=O)CC1` (configuration not stated), for which the “odorant receptor agonist call” value is “inactive”.

Take `O=CC=Cc1ccccc1`: the “odorant receptor agonist call” value was “inactive”.

For the compound `COc1ccc(C=O)cc1`, the “odorant receptor agonist call” value was “inactive”.

As for `CCCCC(Br)C(=O)O` (configuration not stated), the “odorant receptor agonist call” value was “inactive”.

A further assay concerns T2, A0A140T8K4.
T2 sequence (whole entry): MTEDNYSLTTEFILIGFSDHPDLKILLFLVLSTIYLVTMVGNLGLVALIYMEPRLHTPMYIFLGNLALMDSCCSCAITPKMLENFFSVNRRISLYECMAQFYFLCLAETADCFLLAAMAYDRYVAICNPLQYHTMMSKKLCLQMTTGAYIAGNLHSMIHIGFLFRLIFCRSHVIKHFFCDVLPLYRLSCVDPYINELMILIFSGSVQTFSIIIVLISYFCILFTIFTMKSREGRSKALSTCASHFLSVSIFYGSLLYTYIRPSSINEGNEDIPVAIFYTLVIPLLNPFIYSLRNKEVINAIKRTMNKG
As to conditions: stereoisomer not certain. A digest of the protocol: as §1
Turning to `CCC1CCC(=O)O1` (configuration not stated), the “odorant receptor agonist call” value is “inactive”.

With `C=CCc1ccccc1`, the “odorant receptor agonist call” value was “inactive”.

Turning to `O=c1cc(O)c2ccccc2o1`, the “odorant receptor agonist call” value was “inactive”.

For the compound `C=CCOC(=O)Cc1ccccc1`, the “odorant receptor agonist call” value was “inactive”.

The test system of the next assay is T3, A0A1L1SVG7.
T3 sequence (whole entry): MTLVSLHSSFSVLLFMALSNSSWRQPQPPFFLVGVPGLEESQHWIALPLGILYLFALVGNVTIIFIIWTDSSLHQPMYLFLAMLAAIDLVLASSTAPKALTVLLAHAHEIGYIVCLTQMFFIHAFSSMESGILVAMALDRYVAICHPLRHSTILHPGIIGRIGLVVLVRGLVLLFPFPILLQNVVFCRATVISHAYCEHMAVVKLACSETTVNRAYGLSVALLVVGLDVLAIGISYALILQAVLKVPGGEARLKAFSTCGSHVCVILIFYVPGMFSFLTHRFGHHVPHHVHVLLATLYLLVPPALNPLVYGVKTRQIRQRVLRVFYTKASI
To be noted: stereoisomer not certain. A digest of the protocol: as §1
As to `CCC1CCC(=O)O1` (configuration not stated), the “odorant receptor agonist call” value was “inactive”.

`C=CCc1ccccc1`: the “odorant receptor agonist call” value is “inactive”.

Take `O=c1cc(O)c2ccccc2o1`: the “odorant receptor agonist call” value was “inactive”.

For the compound `C=CCOC(=O)Cc1ccccc1`, the “odorant receptor agonist call” value was “inactive”.
